ChEMBL document CHEMBL1140335, “"Reversine" and its 2-substituted adenine derivatives as potent and selective A3 adenosine receptor antagonists” (J Med Chem, 2005)

Experiments:
Adenosine receptor A3 = biological target: T1, Adenosine receptor A3 (Homo sapiens, UniProt P0DMS8); assay: biochemical; type: cell-based, CHO
T1 sequence (P0DMS8 whole entry): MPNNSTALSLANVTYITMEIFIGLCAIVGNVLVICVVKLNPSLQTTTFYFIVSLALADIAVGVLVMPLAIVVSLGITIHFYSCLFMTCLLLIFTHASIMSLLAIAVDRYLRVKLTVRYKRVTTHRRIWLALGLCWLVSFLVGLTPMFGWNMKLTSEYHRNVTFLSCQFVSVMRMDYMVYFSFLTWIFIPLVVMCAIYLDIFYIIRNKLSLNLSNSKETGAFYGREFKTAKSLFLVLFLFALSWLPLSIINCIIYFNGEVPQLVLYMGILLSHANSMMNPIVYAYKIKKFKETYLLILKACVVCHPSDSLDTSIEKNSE

[1] = biological target: T2, Adenosine receptor A1 (Homo sapiens) (UniProt P30542); assay: (§1) Percent inhibition of [3H]DPCPX binding to human adenosine A1 receptor expressed in CHO cells at 10 uM; type: cell-based
T2 sequence (whole entry): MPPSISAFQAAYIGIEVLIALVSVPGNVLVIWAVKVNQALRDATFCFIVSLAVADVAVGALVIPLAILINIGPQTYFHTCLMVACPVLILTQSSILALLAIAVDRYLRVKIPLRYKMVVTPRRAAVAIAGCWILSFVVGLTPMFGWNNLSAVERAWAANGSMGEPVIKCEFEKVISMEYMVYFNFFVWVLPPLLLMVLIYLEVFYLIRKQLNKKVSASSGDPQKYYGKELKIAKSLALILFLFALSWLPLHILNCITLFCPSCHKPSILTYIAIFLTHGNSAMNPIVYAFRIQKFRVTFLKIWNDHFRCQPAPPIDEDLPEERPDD
Method in brief: (§2)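 Test ligand at a single 10 μM was run against 0.5 nM [3H]DPCPX on membranes (20 μg protein) from CHO cells stably expressing human A1 receptor, in 50 mM Tris-HCl, pH 7.4, for 60 min at 25°C. Nonspecific binding was defined with 10 μM NECA. Filtration was on GF/B, with scintillation counting. Results are percent displacement of radioligand.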

Adenosine receptor A2a [2] = biological target: T3, Adenosine receptor A2a (Homo sapiens, UniProt P29274); assay: Percent inhibition of [3H]-ZM241385 binding to human adenosine A2A receptor expressed in CHO cells at 10 uM
T3 sequence (P29274 whole entry): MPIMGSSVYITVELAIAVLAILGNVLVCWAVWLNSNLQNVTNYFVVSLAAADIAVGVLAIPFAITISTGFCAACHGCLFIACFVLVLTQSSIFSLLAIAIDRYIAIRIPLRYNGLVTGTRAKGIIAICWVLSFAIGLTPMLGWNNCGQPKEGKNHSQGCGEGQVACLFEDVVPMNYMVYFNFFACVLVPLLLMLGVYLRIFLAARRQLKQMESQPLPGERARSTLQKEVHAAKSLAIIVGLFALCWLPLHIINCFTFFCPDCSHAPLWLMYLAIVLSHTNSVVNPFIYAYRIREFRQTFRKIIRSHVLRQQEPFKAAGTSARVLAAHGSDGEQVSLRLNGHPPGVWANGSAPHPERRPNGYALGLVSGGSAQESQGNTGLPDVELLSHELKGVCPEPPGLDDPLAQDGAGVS

Adenosine receptor A1 [3] = biological target: T4, Adenosine receptor A1 (Homo sapiens, UniProt P30542); type: cell-based, CHO
T4 sequence (P30542 whole entry): T2 sequence (whole entry)

Adenosine receptor A2a [4] = biological target: T3, Adenosine receptor A2a; type: cell-based, CHO
Adenosine receptor A1 [5] = biological target: T4, Adenosine receptor A1; assay: as §1; type: cell-based
Method in brief: as §2

Adenosine receptor A2a [6] = biological target: T3, Adenosine receptor A2a; assay: Percent inhibition of […] binding to human adenosine A2A receptor expressed in CHO cells at 10 uM; type: cell-based
Adenosine receptor A1 [7] = biological target: T4, Adenosine receptor A1; assay: Percent inhibition of [3H]-DPCPX binding to human adenosine A1 receptor expressed in CHO cells at 10 uM; type: cell-based
Method in brief: as §2

Adenosine receptor A1 [8] = biological target: T4, Adenosine receptor A1; assay: Binding affinity for human adenosine A1 receptor
Method in brief: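 Membranes from CHO cells stably expressing human A1 receptor (20 μg protein) were incubated with 0.5 nM [3H]DPCPX in 50 mM Tris-HCl, pH 7.4, for 60 min at 25°C. Nonspecific binding was defined with 10 μM NECA. Bound label was collected by GF/B filtration and counted by scintillation.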

Row | Ki (Adenosine receptor A3) [nM] | inhibition [1] [%] | inhibition (Adenosine receptor A2a [2]) [%] | Compound | further results
1 | 960 |  |  | Cn1cnc2c(NC3CCCCCC3)nc(Nc3ccccc3)nc21 | Ki (Adenosine receptor A1 [3]): 1940 nM; Ki (Adenosine receptor A2a [4]): 2950 nM
2 | 51 |  |  | c1ccc(Nc2nc3ncnc-3c(NC3CCCCC3)[nH]2)cc1 | Ki (Adenosine receptor A1 [5]): 2730 nM; Ki (Adenosine receptor A2a [4]): 1700 nM
3 | 1460 |  |  | c1ccc(CCNc2nc(NC3CCCCC3)c3[nH]cnc3n2)cc1 | Ki (Adenosine receptor A1 [5]): 3170 nM; inhibition (Adenosine receptor A2a [6]): 46%
4 | 1570 | 16 |  | c1nc2c(NC3CCCCC3)nc(Nc3ccc(N4CCCCC4)cc3)nc2[nH]1 | inhibition (Adenosine receptor A2a [6]): 50%
5 | 2420 |  |  | c1ccc2cc(Nc3nc(NC4CCCCC4)c4[nH]cnc4n3)ccc2c1 | 
6 | 340 |  |  | c1ccc(Nc2nc3ncnc-3c(NC3CCCCCCC3)[nH]2)cc1 | Ki (Adenosine receptor A1 [7]): 4.47 µM
7 | 70 |  |  | Cn1cnc2c(NC3CCCCC3)nc(Nc3ccccc3)nc21 | Ki (Adenosine receptor A1 [3]): 1880 nM; Ki (Adenosine receptor A2a [4]): 1200 nM
8 | 920 | 42 | 34 | c1ccc(CNc2nc(NC3CCCCC3)c3[nH]cnc3n2)cc1 | 
9 | 42 |  |  | c1ccc(Nc2nc(NC3CCCCCC3)c3[nH]cnc3n2)cc1 | Ki (Adenosine receptor A1 [3]): 1720 nM; Ki (Adenosine receptor A2a [4]): 4120 nM

The remaining lines, values behind:

Row | Compound | Ki (Adenosine receptor A3) [nM] | inhibition [1] [%] | inhibition (Adenosine receptor A2a [2]) [%] | further results
10 | c1nc2nc(Nc3ccc(N4CCOCC4)cc3)nc(NC3CC4CCC3C4)c2[nH]1 (configuration not stated) | 122 |  |  | 
11 | c1nc2nc(Nc3ccc(N4CCOCC4)cc3)nc(NC3CC3)c2[nH]1 | 1870 | 22 | 25 | 
12 | c1ccc(Sc2nc3ncnc-3c(NC3CCCCC3)[nH]2)cc1 | 134 |  |  | 
13 | c1ccc(-c2ccc(Nc3nc4ncnc-4c(NC4CCCCC4)[nH]3)cc2)cc1 | 5400 | 14 | 22 | 
14 | CCNc1nc(NC2CCCCC2)c2[nH]cnc2n1 | 1120 | 51 | 42 | 
15 | c1ccc2cc(Nc3nc4ncnc-4c(NC4CCCCC4)[nH]3)ccc2c1 |  | 39 | 52 | 
16 | c1ccc(Oc2nc(NC3CC4CCC3C4)c3nc[nH]c3n2)cc1 (configuration not stated) | 74 |  | 25 | Ki (Adenosine receptor A1 [3]): 1470 nM
17 | CN(C)c1ccc(Nc2nc(NC3CCCCC3)c3[nH]cnc3n2)cc1 | 70 |  |  | Ki (Adenosine receptor A1 [3]): 3900 nM; Ki (Adenosine receptor A2a [4]): 6100 nM
18 | c1nc2nc(Nc3ccc(N4CCOCC4)cc3)[nH]c(NC3CCCCCCC3)c-2n1 | 2770 | 0 | 17 | 
19 | c1nc2nc(Nc3ccc(N4CCOCC4)cc3)[nH]c(NC3CCCCCC3)c-2n1 | 420 | 6 | 38 | 
20 | c1nc2nc(Nc3ccc(N4CCOCC4)cc3)[nH]c(NC3CCC3)c-2n1 | 1810 | 29 | 18 | 
21 | c1nc2nc(Nc3ccc(N4CCOCC4)cc3)nc(NC3CCCCC3)c2[nH]1 [REVERSINE] | 660 |  |  | Ki (Adenosine receptor A1 [3]): > 10000 nM; Ki (Adenosine receptor A2a [4]): > 10000 nM
22 | c1nc2nc(Nc3ccc(N4CCOCC4)cc3)[nH]c(NC3CCCC3)c-2n1 | 1390 | 22 | 20 | 
23 | CC(C)N(C)c1nc2c(NC3CC4CC3CC4O)ncnc2n1C (configuration not stated) |  |  |  | Ki (Adenosine receptor A1 [8]): 1.7 nM
24 | CCNc1[nH]c(Nc2ccc(N3CCOCC3)cc2)nc2ncnc1-2 | 1530 | 23 | 16 | 
